Laboratory results: ChEMBL document CHEMBL1649351, “Synthesis, in vitro antimicrobial and in vivo antitumor evaluation of novel pyrimidoquinolines and its nucleoside derivatives” (Eur J Med Chem, 2011)

Columns and labels:
Pseudomonas aeruginosa = experiment: Antibacterial activity against Pseudomonas aeruginosa at 50 mg/disk after 24 to 28 hrs by agar disk diffusion method; format: functional
Lactococcus lactis = experiment: Antibacterial activity against Streptococcus lactis at 50 mg/disk after 24 to 28 hrs by agar disk diffusion method; format: functional
Candida albicans = experiment: Antifungal activity against Candida albicans at 50 mg/disk after 5 days by agar disk diffusion method; format: functional
Bacillus subtilis = experiment: Antibacterial activity against Bacillus subtilis at 50 mg/disk after 24 to 28 hrs by agar disk diffusion method; format: functional
Escherichia coli = experiment: Antibacterial activity against Escherichia coli at 50 mg/disk after 24 to 28 hrs by agar disk diffusion method; format: functional
Nakaseomyces glabratus = experiment: Antifungal activity against Candida glabrata at 50 mg/disk after 5 days by agar disk diffusion method; format: functional
Mus musculus [1] = experiment: Acute toxicity in human HeLa cells xenografted ip dosed Swiss albino mouse assessed as mortality measured up to 2 weeks; format: organism-based; conditions: in vivo, 336 h
Summary of the method: (§1)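 Adult Swiss albino mice were fasted 12 h and randomised into groups of 10. Each group got one i.p. dose from a graded series, given at 1 ml/kg body weight; controls got vehicle alone. Food and water were returned right after dosing. Mortality was followed for up to two weeks, and LD50 was taken as the dose giving 50% mortality.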

HepG2 [2] = experiment: Antitumor activity against human HepG2 cells xenografted in Swiss albino mouse assessed as increase of mouse survival at 10 ug/kg, ip for 10 days (reference value: 22 +/- 1.90 day); format: functional
HeLa [3] = experiment: Antitumor activity against human HeLa cells xenografted in Swiss albino mouse assessed as increase of mouse survival at 10 ug/kg, ip for 10 days (reference value: 22 +/- 1.90 day); format: functional
Mus musculus [4] = experiment: Acute toxicity in human HepG2 cells xenografted ip dosed Swiss albino mouse assessed as mortality measured up to 2 weeks; format: organism-based; conditions: in vivo, 336 h; summary of the method: as §1
HeLa [5] = experiment: Antitumor activity against human HeLa cells xenografted in Swiss albino mouse assessed as increase mouse life span at 10 ug/kg, ip for 10 days relative to control; format: functional
HepG2 [6] = experiment: Antitumor activity against human HepG2 cells xenografted in Swiss albino mouse assessed as increase mouse life span at 10 ug/kg, ip for 10 days relative to control; format: functional

Compound | diameter of the inhibition zone (DIZ) (Pseudomonas aeruginosa) [mm] | diameter of the inhibition zone (DIZ) (Lactococcus lactis) [mm] | diameter of the inhibition zone (DIZ) (Candida albicans) [mm] | diameter of the inhibition zone (DIZ) (Bacillus subtilis) [mm] | diameter of the inhibition zone (DIZ) (Escherichia coli) [mm] | diameter of the inhibition zone (DIZ) (Nakaseomyces glabratus) [mm] | LD50 (Mus musculus [1]) [mg/kg] | Survival (HepG2 [2]) [days] | Survival (HeLa [3]) [days] | LD50 (Mus musculus [4]) [mg/kg] | Activity (HeLa [5]) [%] | Activity (HepG2 [6]) [%] | inhibition zone (IZ) (Nakaseomyces glabratus) [mm]
COc1ccc(/C=N\Nc2nc3c(c(=O)[nH]2)C(c2ccc([N+](=O)[O-])cc2)C2=C(CC(C)(C)CC2=O)N3)cc1 (configuration not stated) | 16 | 16 | 7 | 15 | 17 | 8 |  |  |  |  |  |  | 
CSc1nc2c(c(=O)[nH]1)C(c1ccc([N+](=O)[O-])cc1)C1=C(CC(C)(C)CC1=O)N2[C@@H]1O[C@H](COC(C)=O)[C@@H](OC(C)=O)[C@@H]1OC(C)=O (some centres not stated) | 23 | 20 | 8 | 19 | 21 | 9 |  |  |  |  |  |  | 
CSc1nc2c(c(=O)n1C)C(c1ccc([N+](=O)[O-])cc1)C1=C(CC(C)(C)CC1=O)N2 (configuration not stated) | 14 | 13 | 8 | 15 | 15 | 6 | 0.111 | 34 | 28 | 0.098 | 48 | 50 | 
CC1(C)CC(=O)C2=C(C1)Nc1nc3[nH]nnn3c(=O)c1C2c1ccc([N+](=O)[O-])cc1 (configuration not stated) | 19 | 18 | 12 | 23 | 20 | 10 |  |  |  |  |  |  | 
CC1(C)CC(=O)C2=C(C1)Nc1nc(NN)[nH]c(=O)c1C2c1ccc([N+](=O)[O-])cc1 (configuration not stated) | 15 | 15 | 9 | 15 | 15 | 8 | 0.1 | 28 | 29 | 0.089 | 38 | 31 | 
CSc1nc2c(c(=O)n1C)C(c1ccc([N+](=O)[O-])cc1)C1=C(CC(C)(C)CC1Cl)N2 (configuration not stated) | 14 | 13 | 10 | 14 | 15 | 9 | 0.103 | 33 | 31 | 0.1 | 45 | 48 | 
CC1(C)CC(=O)C2=C(C1)Nc1nc3[nH]nc(-c4ccc(Cl)cc4)n3c(=O)c1C2c1ccc([N+](=O)[O-])cc1 (configuration not stated) | 17 | 15 | 9 | 18 | 18 | 7 | 0.089 | 36 | 34 | 0.095 | 57 | 51 | 
CC1(C)CC(=O)C2=C(C1)Nc1nc(Nn3c(=O)c4cc5c(=O)n(Nc6nc7c(c(=O)[nH]6)C(c6ccc([N+](=O)[O-])cc6)C6=C(CC(C)(C)CC6=O)N7)c(=O)c5cc4c3=O)[nH]c(=O)c1C2c1ccc([N+](=O)[O-])cc1 (configuration not stated) | 22 | 25 | 13 | 22 | 23 | 12 | 0.099 | 38 | 29 | 0.099 | 53 | 58 | 
CSc1nc2c(c(=O)[nH]1)C(c1ccc([N+](=O)[O-])cc1)C1=C(CC(C)(C)CC1=O)N2[C@@H]1O[C@H](COC(C)=O)[C@@H](OC(C)=O)[C@H](OC(C)=O)[C@H]1OC(C)=O (some centres not stated) | 22 | 20 | 8 | 20 | 23 | 8 | 0.111 | 36 | 37 | 0.109 | 61 | 66 | 
Cc1n[nH]c2nc3c(c(=O)n12)C(c1ccc([N+](=O)[O-])cc1)C1=C(CC(C)(C)CC1=O)N3 (configuration not stated) | 22 | 21 | 11 | 18 | 18 | 11 |  |  |  |  |  |  | 
CC1(C)CC(=O)C2=C(C1)Nc1nc(N)[nH]c(=O)c1C2c1ccc([N+](=O)[O-])cc1 (configuration not stated) | 23 | 20 | 9 | 25 | 27 | 9 | 0.09 | 35 | 31 | 0.095 | 50 | 49 | 
CC1(C)CC(=O)C2=C(C1)Nc1nc(N/N=C\c3ccc(Cl)cc3)[nH]c(=O)c1C2c1ccc([N+](=O)[O-])cc1 (configuration not stated) | 17 | 17 | 7 | 16 | 18 | 6 | 0.09 | 37 | 32 | 0.096 | 50 | 53 | 
CSc1nc2c(c(=O)[nH]1)C(c1ccc([N+](=O)[O-])cc1)C1=C(CC(C)(C)CC1=O)N2[C@@H]1OC[C@@H](O)[C@@H](O)[C@@H]1O (some centres not stated) | 23 | 18 | 7 | 20 | 24 | 8 | 0.116 | 37 | 38 | 0.11 | 66 | 60 | 
CC1(C)CC(=O)C2=C(C1)Nc1nc(N/N=C\c3ccccc3)[nH]c(=O)c1C2c1ccc([N+](=O)[O-])cc1 (configuration not stated) | 16 | 18 | 7 | 17 | 17 | 6 |  |  |  |  |  |  | 
CSc1nc2c(c(=O)[nH]1)C(c1ccc([N+](=O)[O-])cc1)C1=C(CC(C)(C)CC1=O)N2 (configuration not stated) | 14 | 14 | 7 | 13 | 13 | 8 |  |  |  |  |  |  | 
CCn1cc(C(=O)O)c(=O)c2ccc(C)nc21 [NALIDIXIC ACID] | 25 | 25 |  | 25 | 25 |  |  |  |  |  |  |  | 
CSc1nc2c(c(=O)[nH]1)C(c1ccc([N+](=O)[O-])cc1)C1=C(CC(C)(C)CC1=O)N2[C@@H]1O[C@H](COC(C)=O)[C@H](OC(C)=O)[C@H](OC(C)=O)[C@H]1OC(C)=O (some centres not stated) | 23 | 19 | 7 | 20 | 25 | 8 |  |  |  |  |  |  | 
NYSTATIN |  |  |  |  |  |  |  |  |  |  |  |  | 20
CC1(C)CC(=O)C2=C(C1)Nc1nc3n(N)c(-c4ccccc4)cn3c(=O)c1C2c1ccc([N+](=O)[O-])cc1 (configuration not stated) | 23 | 20 | 8 | 20 | 23 | 6 |  |  |  |  |  |  | 
CSc1nc2c(c(=O)[nH]1)C(c1ccc([N+](=O)[O-])cc1)C1=C(CC(C)(C)CC1=O)N2[C@@H]1O[C@H](CO)[C@H](O)[C@H](O)[C@H]1O (some centres not stated) | 22 | 20 | 8 | 21 | 22 | 7 |  |  |  |  |  |  | 
